Reference: ChEMBL document CHEMBL3286128 (J Med Chem, 2014)
Active and inactive are the calls of the source. The calls are words filed in the database; no cut-off is given here.

Columns and labels:
[1] = biological target: T1, Human immunodeficiency virus type 1 integrase (Human immunodeficiency virus 1, UniProt Q7ZJM1); assay: Inhibition of strand transfer activity of HIV-1 integrase using [gamma-32P]-labeled DNA as substrate
Method in brief: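 Gel-based assay with radiolabelled oligonucleotide substrate and Mg2+ cofactor, measuring strand transfer by recombinant HIV-1 integrase. IC50 determined.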

[2] = biological target: T1, Human immunodeficiency virus type 1 integrase
[3] = test system: Human immunodeficiency virus 1; assay: Ratio of EC50 for raltegravir-resistant HIV-1 harboring integrase G140S/Q148H double mutant infected in human HOS cells to EC50 for HIV-1 harboring integrase wild type integrase infected in human HOS cells; format: functional
[4] = test system: HOS; assay: Cytotoxicity against human HOS cells assessed as ATP level by luciferase reporter assay; format: cell-based
Method in brief: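 HOS cells were exposed to compound and viability was read as ATP level by luciferase reporter. […] SI is CC50 divided by WT-vector EC50.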

[5] = biological target: Human immunodeficiency virus type 1 reverse transcriptase (Human immunodeficiency virus 1) (UniProt Q72547); assay: Inhibition of HIV-1 DNA-dependent DNA polymerase activity of reverse transcriptase after 60 mins by agarose gel electrophoresis
[6] = test system: Human immunodeficiency virus 1; assay: Ratio of EC50 for raltegravir-resistant HIV-1 harboring integrase N155H mutant infected in human HOS cells to EC50 for HIV-1 harboring integrase wild type integrase infected in human HOS cells; format: functional
[7] = test system: Human immunodeficiency virus 1; assay: Antiviral activity against raltegravir-resistant HIV-1 harboring integrase G140S/Q148H double mutant infected in human HOS cells pretreated with compound for 3 hrs by single-round HIV-1 infectivity assay; format: functional, organism-based; details: Human immunodeficiency virus 1, HOS
[8] = test system: Human immunodeficiency virus 1; assay: Antiviral activity against HIV-1 harboring wild type integrase infected in human HOS cells pretreated with compound for 3 hrs by single-round HIV-1 infectivity assay in presence of 5% fetal bovine serum; format: functional, organism-based; details: Human immunodeficiency virus 1, HOS
Method in brief: (§1)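 VSV-g-pseudotyped single-round HIV-1 luciferase vector (WT or mutant IN) made in 293T cells by calcium phosphate transfection, supernatant harvested at 48 h. HOS cells were seeded the day before, then pretreated with compound, 11 serial dilutions from 10 μM to 0.0005 μM, at 37 °C for 3 h. Virus was added and cells kept 48 h at 37 °C. Luciferase was read and normalised to infectivity without compound.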

[9] = test system: Human immunodeficiency virus 1; assay: Ratio of EC50 for INSTI-resistant HIV-1 harboring integrase R263K mutant infected in human HOS cells to EC50 for HIV-1 harboring integrase wild type integrase infected in human HOS cells; format: functional
[10] = biological target: Human immunodeficiency virus type 1 reverse transcriptase (Human immunodeficiency virus 1) (UniProt Q72547); assay: Inhibition of HIV-1 RNase H activity of reverse transcriptase assessed as full length RNA level at 10 uM by agarose gel electrophoresis
[11] = biological target: Human immunodeficiency virus type 1 reverse transcriptase (Human immunodeficiency virus 1) (UniProt Q72547); assay: Inhibition of HIV-1 reverse transcriptase RNase H activity-mediated -8 cleavage assessed as retention of -17 cleavage after 10 to 15 mins by agarose gel electrophoresis
[12] = test system: Human immunodeficiency virus 1; assay: Antiviral activity against INSTI-resistant HIV-1 harboring integrase R263K mutant infected in human HOS cells pretreated with compound for 3 hrs by single-round HIV-1 infectivity assay; format: functional, organism-based; details: Human immunodeficiency virus 1, HOS; method in brief: as §1
[13] = test system: Human immunodeficiency virus 1; assay: Antiviral activity against HIV-1 harboring wild type integrase infected in human HOS cells pretreated with compound for 3 hrs by single-round HIV-1 infectivity assay; format: functional, organism-based; details: Human immunodeficiency virus 1, HOS
[14] = test system: Human immunodeficiency virus 1; assay: Antiviral activity against raltegravir-resistant HIV-1 harboring integrase N155H mutant infected in human HOS cells pretreated with compound for 3 hrs by single-round HIV-1 infectivity assay; format: functional, organism-based; details: Human immunodeficiency virus 1, HOS
[15] = test system: Human immunodeficiency virus 1; assay: Antiviral activity against HIV-1 harboring wild type integrase infected in human HOS cells pretreated with compound for 3 hrs by single-round HIV-1 infectivity assay in presence of 15% fetal bovine serum; format: functional, organism-based; details: Human immunodeficiency virus 1, HOS; method in brief: as §1
[16] = test system: Human immunodeficiency virus 1; assay: Ratio of EC50 for raltegravir-resistant HIV-1 harboring integrase Y143R mutant infected in human HOS cells to EC50 for HIV-1 harboring integrase wild type integrase infected in human HOS cells; format: functional
[17] = Retention time of the compound by HPLC analysis; format: physicochemical
Method in brief: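 Preparative HPLC run as a linear gradient of solvent B over 30 min, starting at 30% B and ending at 70% or 80% B depending on the compound. Retention time was taken at elution.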

[18] = test system: Human immunodeficiency virus 1; assay: Antiviral activity against raltegravir-resistant HIV-1 harboring integrase Y143R mutant infected in human HOS cells pretreated with compound for 3 hrs by single-round HIV-1 infectivity assay; format: functional, organism-based; details: Human immunodeficiency virus 1, HOS
[19] = test system: Human immunodeficiency virus 1; assay: Antiviral activity against INSTI-resistant HIV-1 harboring integrase G118R mutant infected in human HOS cells pretreated with compound for 3 hrs by single-round HIV-1 infectivity assay; format: functional, organism-based; details: Human immunodeficiency virus 1, HOS; method in brief: as §1
[20] = test system: Human immunodeficiency virus 1; assay: Antiviral activity against HIV-1 harboring wild type integrase infected in human HOS cells pretreated with compound for 3 hrs by single-round HIV-1 infectivity assay in presence of 10% fetal bovine serum; format: functional, organism-based; details: Human immunodeficiency virus 1, HOS; method in brief: as §1
[21] = Selectivity index, ratio of CC50 for human HOS cells to EC50 for HIV-1 harboring wild type integrase infected in human HOS cells; format: toxicity, cell-based; details: read-out: Ratio CC50/EC50
Method in brief: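 HOS cells were exposed to compound and viability was read as ATP level by luciferase reporter. SI is CC50 divided by WT-vector EC50.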

[22] = test system: Human immunodeficiency virus 1; assay: Ratio of EC50 for INSTI-resistant HIV-1 harboring integrase G118R mutant infected in human HOS cells to EC50 for HIV-1 harboring integrase wild type integrase infected in human HOS cells; format: functional

T1 sequence (Q7ZJM1 whole entry): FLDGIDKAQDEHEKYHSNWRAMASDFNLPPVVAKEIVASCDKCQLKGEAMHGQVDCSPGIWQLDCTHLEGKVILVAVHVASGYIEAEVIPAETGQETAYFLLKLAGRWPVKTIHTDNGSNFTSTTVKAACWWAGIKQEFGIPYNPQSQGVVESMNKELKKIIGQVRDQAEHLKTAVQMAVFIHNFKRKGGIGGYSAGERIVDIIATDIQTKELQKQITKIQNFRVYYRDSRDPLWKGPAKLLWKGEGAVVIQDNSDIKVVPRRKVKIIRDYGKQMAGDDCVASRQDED

With `COC(=O)CNc1c(C(=O)NCc2ccc(F)cc2F)c(=O)n(O)c2ncccc12` the IC50 [1] was 21 nM, the IC50 [2] was 710 nM and the “Ratio EC50” value [3] was 9. The CC50 [4] was > 250 µM, the inhibition [5] was “Active” and the “Ratio EC50” value [6] was 5. The EC50 [7] was 36 nM, the EC50 [8] was 3.8 nM and the “Ratio EC50” value [9] was 7. The inhibition [10] was “inactive”, the inhibition [11] was “Active” and the EC50 [12] was 26 nM. For the same molecule, the EC50 [13] was 3.8 nM, the EC50 [14] was 19 nM and the EC50 [15] was 3 nM. For the same molecule, the “Ratio EC50” value [16] was 1, the Retention_time [17] was 28.4 min and the EC50 [18] was 4.6 nM. The EC50 [19] was 41 nM, the EC50 [20] was 3 nM and the selectivity ratio [21] was > 65800. For the same molecule, the “Ratio EC50” value [22] was 11.
